Calls of active or inactive are those of the source. The rule behind the calls is not given here.
Assays:
[1] = test system: PC-3; experiment: Cytotoxicity against human PC3 cells after 48 hrs by SRB assay; format: functional, cell-based; conditions: PC-3, 48 h
Outline: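 PC-3 cells grown in RPMI1640 with 10% FBS at 37 °C, 5% CO₂. Seeded in medium with 5% FBS; after 24 h, one plate fixed with 10% TCA as T₀. Compound or 0.1% DMSO vehicle added for 48 h, then TCA fixation and 0.4% SRB in 1% acetic acid. Dye solubilized in 10 mM Trizma base, absorbance read at 515 nm. IC50 is the concentration giving 50% reduction of the protein gain in controls.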

[2] = test system: KM12; experiment: Cytotoxicity against human KM12 cells assessed as cellular growth at 10 uM; format: functional
Outline: (§1)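 Single-dose screen run by the NCI across its 60-human-tumour-cell-line panel; growth recorded for each cell line.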

[3] = test system: NCI-H226; experiment: Cytotoxicity against human NCI-H226 cells assessed as cellular growth at 10 uM; format: functional; outline: as §1
[4] = molecular target: Telomerase reverse transcriptase (Homo sapiens) (UniProt O14746); experiment: Residual activity of human TERT in H1299 cells at 10 uM after 24 hrs by SEAP reporter gene assay
[5] = test system: SK-OV-3; experiment: Cytotoxicity against human SKOV3 cells assessed as cellular growth at 10 uM; format: functional
[6] = test system: SF-539; experiment: Cytotoxicity against human SF539 cells assessed as cellular growth at 10 uM; format: functional; outline: as §1
[7] = test system: HT-29; experiment: Cytotoxicity against human HT-29 cells assessed as cellular growth at 10 uM; format: functional; outline: as §1
[8] = test system: MDA-MB-435; experiment: Cytotoxicity against human MDA-MB-435 cells assessed as cellular growth at 10 uM; format: functional; outline: as §1
[9] = test system: SK-MEL-28; experiment: Cytotoxicity against human SK-MEL-28 cells assessed as cellular growth at 10 uM; format: functional; outline: as §1
[10] = test system: A549; experiment: Cytotoxicity against human A549 cells assessed as cellular growth at 10 uM; format: functional; outline: as §1
[11] = test system: NCI-H322M; experiment: Cytotoxicity against human NCI-H322M cells assessed as cellular growth at 10 uM; format: functional; outline: as §1
[12] = test system: NCI/ADR-RES; experiment: Cytotoxicity against human NCI/ADR-RES cells assessed as cellular growth at 10 uM; format: functional; outline: as §1
[13] = test system: Malme-3M; experiment: Cytotoxicity against human MALME-3M cells assessed as cellular growth at 10 uM; format: functional; outline: as §1
[14] = test system: NCI-H522; experiment: Cytotoxicity against human NCI-H522 cells assessed as cellular growth at 10 uM; format: functional; outline: as §1
[15] = Growth of human H1299 cells at 10 uM after 48 hrs by MTT assay; conditions: NCI-H1299, 48 h
[16] = test system: SR; experiment: Cytotoxicity against human SR cells assessed as cellular growth at 10 uM; format: functional
[17] = test system: HCT-116; experiment: Cytotoxicity against human HCT116 cells assessed as cellular growth at 10 uM; format: functional; outline: as §1
[18] = test system: MCF7; experiment: Cytotoxicity against human MCF7 cells assessed as cellular growth at 10 uM; format: functional; outline: as §1
[19] = test system: SN12C; experiment: Cytotoxicity against human SN12C cells assessed as cellular growth at 10 uM; format: functional
[20] = test system: SNB-19; experiment: Cytotoxicity against human SNB19 cells assessed as cellular growth at 10 uM; format: functional
[21] = test system: SNB-75; experiment: Cytotoxicity against human SNB75 cells assessed as cellular growth at 10 uM; format: functional
[22] = test system: LOX IMVI; experiment: Cytotoxicity against human LOXIMVI cells assessed as cellular growth at 10 uM; format: functional; outline: as §1
[23] = test system: BT-549; experiment: Cytotoxicity against human BT549 cells assessed as cellular growth at 10 uM; format: functional; outline: as §1
[24] = test system: HCT-15; experiment: Cytotoxicity against human HCT15 cells assessed as cellular growth at 10 uM; format: functional; outline: as §1
[25] = test system: OVCAR-5; experiment: Cytotoxicity against human OVCAR5 cells assessed as cellular growth at 10 uM; format: functional; outline: as §1
[26] = test system: SW-620; experiment: Cytotoxicity against human SW620 cells assessed as cellular growth at 10 uM; format: functional
[27] = test system: DU-145; experiment: Cytotoxicity against human DU145 cells assessed as cellular growth at 10 uM; format: functional; outline: as §1
[28] = test system: SF-295; experiment: Cytotoxicity against human SF295 cells assessed as cellular growth at 10 uM; format: functional; outline: as §1
[29] = Growth of human H1299 cells at 100 uM 48 hrs by MTT assay; conditions: NCI-H1299, 48 h
[30] = test system: M14; experiment: Cytotoxicity against human M14 cells assessed as cellular growth at 10 uM; format: functional; outline: as §1
[31] = test system: UO-31; experiment: Cytotoxicity against human UO31 cells assessed as cellular growth at 10 uM; format: functional
[32] = test system: A498; experiment: Cytotoxicity against human A498 cells assessed as cellular growth at 10 uM; format: functional; outline: as §1
[33] = test system: OVCAR-8; experiment: Cytotoxicity against human OVCAR8 cells assessed as cellular growth at 10 uM; format: functional; outline: as §1
[34] = test system: SK-MEL-2; experiment: Cytotoxicity against human SK-MEL-2 cells assessed as cellular growth at 10 uM; format: functional; outline: as §1
[35] = molecular target: Telomerase reverse transcriptase (Homo sapiens) (UniProt O14746); experiment: Inhibition of telomerase activity in human H1299 cell free extract at 10 uM by modified TRAP assay
Outline: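 TRAP assay using total cell lysate from H1299 lung cancer cells as the telomerase source, with protein measured against BSA standards. Compounds tested at 10 µM. Controls were lysate without inhibitor (positive) and RNase A-treated extract without inhibitor (negative).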

[36] = test system: T47D; experiment: Cytotoxicity against human T47D cells assessed as cellular growth at 10 uM; format: functional
[37] = test system: SF-268; experiment: Cytotoxicity against human SF268 cells assessed as cellular growth at 10 uM; format: functional; outline: as §1
[38] = test system: PC-3; experiment: Cytotoxicity against human PC3 cells assessed as cellular growth at 10 uM; format: functional; outline: as §1
[39] = test system: MDA-MB-468; experiment: Cytotoxicity against human MDA-MB-468 cells assessed as cellular growth at 10 uM; format: functional; outline: as §1
[40] = test system: IGROV-1; experiment: Cytotoxicity against human IGROV1 cells assessed as cellular growth at 10 uM; format: functional; outline: as §1
[41] = test system: OVCAR-3; experiment: Cytotoxicity against human OVCAR3 cells assessed as cellular growth at 10 uM; format: functional; outline: as §1
[42] = Growth of human H1299 cells at 1 uM after 48 hrs by MTT assay; conditions: NCI-H1299, 48 h
[43] = test system: SK-MEL-5; experiment: Cytotoxicity against human SK-MEL-5 cells assessed as cellular growth at 10 uM; format: functional

Telomerase reverse transcriptase (Homo sapiens), sequence (O14746 whole entry): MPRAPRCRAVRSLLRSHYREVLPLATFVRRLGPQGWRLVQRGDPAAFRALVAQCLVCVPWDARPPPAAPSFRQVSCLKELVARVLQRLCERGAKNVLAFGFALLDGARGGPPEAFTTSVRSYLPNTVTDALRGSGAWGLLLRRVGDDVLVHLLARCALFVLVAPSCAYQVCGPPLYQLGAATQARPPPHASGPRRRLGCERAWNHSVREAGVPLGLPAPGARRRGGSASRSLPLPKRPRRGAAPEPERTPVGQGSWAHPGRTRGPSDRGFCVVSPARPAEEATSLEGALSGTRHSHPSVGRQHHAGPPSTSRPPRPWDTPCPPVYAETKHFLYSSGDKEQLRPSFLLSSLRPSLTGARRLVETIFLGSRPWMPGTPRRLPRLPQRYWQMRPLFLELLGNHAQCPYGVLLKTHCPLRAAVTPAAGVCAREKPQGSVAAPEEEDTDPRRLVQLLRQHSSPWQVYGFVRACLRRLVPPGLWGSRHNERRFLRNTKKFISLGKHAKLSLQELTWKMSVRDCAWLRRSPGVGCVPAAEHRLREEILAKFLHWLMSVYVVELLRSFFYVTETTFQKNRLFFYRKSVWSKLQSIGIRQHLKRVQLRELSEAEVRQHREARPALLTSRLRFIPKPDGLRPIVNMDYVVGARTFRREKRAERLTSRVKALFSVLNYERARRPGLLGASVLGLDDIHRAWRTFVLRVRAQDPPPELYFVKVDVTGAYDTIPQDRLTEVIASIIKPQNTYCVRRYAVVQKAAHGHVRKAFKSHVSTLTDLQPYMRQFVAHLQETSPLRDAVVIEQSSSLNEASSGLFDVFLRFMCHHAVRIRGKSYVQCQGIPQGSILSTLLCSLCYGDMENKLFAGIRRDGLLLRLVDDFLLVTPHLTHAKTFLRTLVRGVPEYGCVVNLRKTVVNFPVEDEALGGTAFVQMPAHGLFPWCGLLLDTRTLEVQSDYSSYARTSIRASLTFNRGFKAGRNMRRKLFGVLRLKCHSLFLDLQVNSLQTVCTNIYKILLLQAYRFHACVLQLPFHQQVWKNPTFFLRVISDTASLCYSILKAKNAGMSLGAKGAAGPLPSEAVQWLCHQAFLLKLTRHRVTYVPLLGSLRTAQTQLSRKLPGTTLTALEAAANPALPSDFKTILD

With `Cc1ccc(C(=O)Nc2c(NC(=O)CCl)ccc3c2C(=O)c2ccccc2C3=O)cc1` the IC50 [1] was 3.87 µM, the Activity [2] was -19.53% and the Activity [3] was -25.3%. The residual activity [4] was 0%, the Activity [5] was 106.24% and the Activity [6] was -31.42%. For the same molecule, the Activity [7] was 3.37%, the Activity [8] was 4.82% and the Activity [9] was -31.94%. It also gave an Activity [10] of -81.71%, an Activity [11] of 95.05% and an Activity [12] of 72.17%. The Activity [13] was -22.41%, the Activity [14] was 57.88% and the growth, % of control at 10 µM [15] was 2%. The Activity [16] was -19.84%, the Activity [17] was -54.27% and the Activity [18] was -79.28%. For the same molecule, the Activity [19] was -81.02%, the Activity [20] was 88.4% and the Activity [21] was 6.31%. For the same molecule, the Activity [22] was -57.05%, the Activity [23] was 28.19% and the Activity [24] was -50.22%. The Activity [25] was 109.55%, the Activity [26] was -43.27% and the Activity [27] was -97.56%. The Activity [28] was 79.7%, the growth, % of control at 100 µM [29] was 0% and the Activity [30] was -22.68%. The Activity [31] was 42.91%, the Activity [32] was 123.78% and the Activity [33] was 8.72%. The Activity [34] was 52%, the inhibition [35] was “inactive” and the Activity [36] was -49.46%. For the same molecule, the Activity [37] was 14.63%, the Activity [38] was 6.81% and the Activity [39] was -83.42%. The Activity [40] was 51.41%, the Activity [41] was -92.86% and the growth, % of control at 1 µM [42] was 103%. It also gave an Activity [43] of -98.72%.
